Assays:
[1] = tested on: Plasmodium yoelii; test: Antimalarial activity as reduced parasitaemia (%) against multidrug-resistant Plasmodium yoelii infected Swiss mice (Mus musculus) at 96 mg/kg peroral dose after 4 days; type: functional; parameters: scale not given: the % may be the effect or the level left; conditions: route oral
Outline: (§1)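 Colony-bred Swiss mice (25 ± 1 g) inoculated with 1×10^6 parasitized RBC on day 0, five per dose group. Dosed orally in groundnut oil (0.1 ml), days 0–3, as two divided doses daily. Parasitaemia read from thin blood smears. Day-4 suppression = [(C−T)/C]×100 against the control group; 100% means parasites below the detection limit. β-Arteether was the positive control.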

[2] = tested on: Mus musculus; test: Survival of multidrug-resistant Plasmodium yoelii infected Swiss mice (Mus musculus) at 96 mg/kg, perorally after 28 days; type: ADME, organism-based; parameters: dose 96 mg/kg, route oral; conditions: in vivo, po, 672 h
Outline: (§2)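 Swiss mice (25 ± 1 g) infected on day 0 with 1×10^6 parasitized RBC, five per dose. Given the drug orally in groundnut oil (0.1 ml), split into two daily doses on days 0–3. Parasitaemia followed by thin blood smears from day 4 to 28. Mice surviving beyond day 28 were scored as protected, expressed as the percent of treated mice. β-Arteether was the positive control.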

[3] = tested on: Plasmodium yoelii; test: Antimalarial activity as reduced parasitaemia (%) against multidrug-resistant Plasmodium yoelii infected Swiss mice (Mus musculus) at 48 mg/kg peroral dose after 4 days; type: functional; parameters: scale not given: the % may be the effect or the level left; conditions: route oral; outline: as §1
[4] = tested on: Plasmodium yoelii; test: Antimalarial activity as reduced parasitaemia (%) against multidrug-resistant Plasmodium yoelii infected Swiss mice (Mus musculus) at 24 mg/kg peroral dose after 4 days; type: functional; parameters: scale not given: the % may be the effect or the level left; conditions: route oral
[5] = tested on: Mus musculus; test: Survival of multidrug-resistant Plasmodium yoelii infected Swiss mice (Mus musculus) at 48 mg/kg, perorally after 28 days; type: ADME, organism-based; parameters: dose 48 mg/kg, route oral; conditions: in vivo, po, 672 h; outline: as §2

Row | Structure (SMILES) | Activity [1] | Activity [2] | Activity [3] | Activity [4] | Activity [5]
1 | C=C(c1ccc(F)cc1)C1COC2(CC[C@@]3(C)C(CC[C@H]4[C@@H]5CC[C@H]([C@H](C)CCCC(C)C)[C@@]5(C)CC[C@@H]43)C2)OO1 (stereo partly specified) | 14.8% | Not Active |  |  | 
2 | C=C(c1ccc(Cl)cc1)C1COC2(CC[C@@]3(C)C(CC[C@H]4[C@@H]5CC[C@H]([C@H](C)CCCC(C)C)[C@@]5(C)CC[C@@H]43)C2)OO1 (stereo partly specified) | 43.4% | Not Active |  |  | 
3 | C=C(c1ccc(OC)cc1)C1COC2(CC[C@@]3(C)C(CC[C@@H]4[C@@H]3CC[C@@]3(C)[C@H]4OCC34CC[C@@H](C)CO4)C2)OO1 (stereo partly specified) | 36.1% | Not Active |  |  | 
4 | C=C(c1ccc(F)cc1)C1COC2(CC[C@@]3(C)C(CC[C@H]4[C@@H]5CC[C@H](C(C)=O)[C@@]5(C)CC[C@@H]43)C2)OO1 (stereo partly specified) | 100% |  | 100% |  | 
5 | C=C(c1ccc(Br)cc1)C1COC2(CC[C@@]3(C)C(CC[C@H]4[C@@H]5CC[C@H](C(C)=O)[C@@]5(C)CC[C@@H]43)C2)OO1 (stereo partly specified) | 100% |  | 100% |  | 
6 | C=C(c1ccccc1)C1COC2(CC[C@@]3(C)C(CC[C@@H]4[C@@H]3CC[C@]3(C)C([C@H](C)CCCC(C)C)CC[C@@H]43)C2)OO1 (stereo partly specified) | 73% | Not Active |  |  | 
7 | C=C(c1ccc(C)cc1)C1COC2(CC[C@@]3(C)C(CC[C@H]4[C@@H]5CC[C@H]([C@H](C)CCCC(C)C)[C@@]5(C)CC[C@@H]43)C2)OO1 (stereo partly specified) | 27.4% | Not Active |  |  | 
8 | C=C(c1ccc(Br)cc1)C1COC2(CC[C@@]3(C)C(CC[C@H]4[C@@H]5CC[C@H]([C@H](C)CCCC(C)C)[C@@]5(C)CC[C@@H]43)C2)OO1 (stereo partly specified) | 26.1% | Not Active |  |  | 
9 | C=C(c1ccc(Cl)cc1)C1COC2(CC[C@@]3(C)C(CC[C@H]4[C@@H]5CC[C@H](C(C)=O)[C@@]5(C)CC[C@@H]43)C2)OO1 (stereo partly specified) | 100% |  | 100% |  | 
10 | C=C(c1ccc(OC)cc1)C1COC2(CC[C@@]3(C)C(CC[C@H]4[C@@H]5CC[C@H]([C@H](C)CCCC(C)C)[C@@]5(C)CC[C@@H]43)C2)OO1 (stereo partly specified) | 53.5% | Not Active |  |  | 
11 | C=C(c1ccc(OC)cc1)C1COC2(CC[C@@]3(C)C(CC[C@H]4[C@@H]5CC[C@H](C(C)=O)[C@@]5(C)CC[C@@H]43)C2)OO1 (stereo partly specified) | 100% | Active | 100% |  | 
12 | C=C(c1ccc(C)cc1)C1COC2(CC[C@@]3(C)C(CC[C@@H]4[C@@H]3CC[C@@]3(C)[C@H]4OCC34CC[C@@H](C)CO4)C2)OO1 (stereo partly specified) | 50.7% | Not Active |  |  | 
13 | C=C(c1ccc(F)cc1)C1COC2(CC[C@@]3(C)C(CC[C@@H]4[C@@H]3CC[C@@]3(C)[C@H]4OCC34CC[C@@H](C)CO4)C2)OO1 (stereo partly specified) | 45.1% | Not Active |  |  | 
14 | C=C(c1ccc(Cl)cc1)C1COC2(CC[C@@]3(C)C(CC[C@@H]4[C@@H]3CC[C@@]3(C)[C@H]4OCC34CC[C@@H](C)CO4)C2)OO1 (stereo partly specified) | 71.7% | Not Active |  |  | 
15 | C=C(c1ccccc1)C1COC2(CC[C@@]3(C)C(CC[C@H]4[C@@H]5CC[C@H](C(C)=O)[C@@]5(C)CC[C@@H]43)C2)OO1 (stereo partly specified) | 100% |  | 100% |  | 
16 | C=C(c1ccc(C)cc1)C1COC2(CC[C@@]3(C)C(CC[C@H]4[C@@H]5CC[C@H](C(C)=O)[C@@]5(C)CC[C@@H]43)C2)OO1 (stereo partly specified) | 100% |  | 100% |  | 
17 | CCO[C@H]1O[C@@H]2O[C@@]3(C)CC[C@H]4[C@H](C)CC[C@@H]([C@H]1C)[C@@]24OO3 [ARTEMOTIL] |  |  | 100% | 100% | Active

— ChEMBL document CHEMBL1149549, “Orally active antimalarials: synthesis and bioevaluation of a new series of steroid-based 1,2,4-trioxanes against multi-drug resistant malaria in mice” (Bioorg Med Chem Lett, 2007)
